Positions count from the first letter of the chain named. Entries after “also recorded” stand apart in the source; their conditions may differ. One block for each molecule: values may come before it.
What was measured:
Scp1 [1] = target: T1, Scp1 (Homo sapiens, UniProt Q9GZU7); test: pNPP assay of Scp1 phosphatase activity; type: biochemical
T1 sequence (Q9GZU7 77-256): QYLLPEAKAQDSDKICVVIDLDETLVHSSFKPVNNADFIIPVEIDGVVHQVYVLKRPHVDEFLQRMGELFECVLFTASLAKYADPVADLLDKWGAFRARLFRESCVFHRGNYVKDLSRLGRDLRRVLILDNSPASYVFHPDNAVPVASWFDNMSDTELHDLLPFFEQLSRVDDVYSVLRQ

Scp1 [2] = target: T1, Scp1; test: Malachite green assay with CTD-derived phosphorylated peptide; type: biochemical
How it was run: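 Human Scp1 (residues 77–256, E. coli BL21(DE3)-expressed, Ni-NTA purified), 5 ng, acting on a 17-mer Ser5-phosphorylated CTD peptide. Reaction ran 3 min at 37 °C, was quenched with malachite green reagent, and read at 620 nm. IC50 used substrate near Km with 0–100 µM inhibitor. Km came from peptide at 0.01–0.4 mM; Ki from peptide titrations without and with inhibitor.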

Scp1 [3] = target: T1, Scp1; test: Differential scanning fluorimetry, thermal stability of Scp1; type: binding; conditions: 20 µM protein, 100 µM rabeprazole; 57.8 °C in absence of compound
Scp1 F106E mutant = test: pNPP assay, Scp1 F106E mutant; type: biochemical, human
How it was run: (§1)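 Point mutants of human Scp1 (residues 77–256; E. coli BL21(DE3), Ni-NTA purified), 50 ng each. Each was preincubated with inhibitor 10 min at RT in pH 5.5 Tris-acetate buffer with 10 mM MgCl2, 0.02% Triton X-100, 1% DMSO. pNPP near Km was added and hydrolysis ran 10–15 min at 37 °C. Reactions were quenched with 0.25 N NaOH and read at 410 nm. IC50 was fitted from concentration–response curves (0–100 µM inhibitor).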

Scp1 V127A mutant = target: T2, Scp1 V127A mutant (Homo sapiens, UniProt Q9GZU7, V127A); test: pNPP assay, Scp1 V127A mutant; type: biochemical
T2 sequence (Q9GZU7 77-256 V127A): T1 sequence (Q9GZU7 77-256) with V51A
How it was run: as §1

Scp1 K157A mutant = target: T3, Scp1 K157A mutant (Homo sapiens, UniProt Q9GZU7, K157A); test: pNPP assay, Scp1 K157A mutant; type: biochemical
T3 sequence (Q9GZU7 77-256 K157A): T1 sequence (Q9GZU7 77-256) with K81A
How it was run: as §1

Scp1 L155A mutant = target: T4, Scp1 L155A mutant (Homo sapiens, UniProt Q9GZU7, L155A); test: pNPP assay, Scp1 L155A mutant; type: biochemical
T4 sequence (Q9GZU7 77-256 L155A): T1 sequence (Q9GZU7 77-256) with L79A
How it was run: as §1

[4] = tested on: Scp1 Tyr158 to Ala mutant; test: pNPP assay, Scp1 Tyr158 to Ala mutant; type: biochemical, human
How it was run: as §1

S. pombe Fcp1 = target: T5, S. pombe Fcp1 (Schizosaccharomyces pombe, UniProt Q9P376); test: pNPP assay, concentration-response on Fcp1; type: biochemical; conditions: up to 0.1 mM rabeprazole, substrate comparable to Km
T5 sequence (Q9P376 148-641): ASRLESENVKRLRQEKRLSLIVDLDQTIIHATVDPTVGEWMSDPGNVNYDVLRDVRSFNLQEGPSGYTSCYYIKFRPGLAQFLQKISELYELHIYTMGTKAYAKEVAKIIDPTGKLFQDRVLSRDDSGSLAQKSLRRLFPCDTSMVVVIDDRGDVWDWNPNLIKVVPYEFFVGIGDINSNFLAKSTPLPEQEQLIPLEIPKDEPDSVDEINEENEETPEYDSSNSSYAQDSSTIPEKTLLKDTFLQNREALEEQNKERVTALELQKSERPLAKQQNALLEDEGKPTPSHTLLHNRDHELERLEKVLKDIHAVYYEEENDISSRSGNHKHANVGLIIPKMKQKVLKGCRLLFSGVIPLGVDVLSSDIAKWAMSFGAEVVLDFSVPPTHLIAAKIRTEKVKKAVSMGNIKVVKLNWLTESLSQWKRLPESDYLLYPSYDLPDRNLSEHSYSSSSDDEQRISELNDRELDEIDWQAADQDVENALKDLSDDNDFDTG

human Dullard = target: T6, human Dullard (Homo sapiens, UniProt O95476); test: pNPP assay, concentration-response on Dullard; type: biochemical; conditions: up to 0.1 mM rabeprazole, substrate comparable to Km
T6 sequence (O95476 46-244): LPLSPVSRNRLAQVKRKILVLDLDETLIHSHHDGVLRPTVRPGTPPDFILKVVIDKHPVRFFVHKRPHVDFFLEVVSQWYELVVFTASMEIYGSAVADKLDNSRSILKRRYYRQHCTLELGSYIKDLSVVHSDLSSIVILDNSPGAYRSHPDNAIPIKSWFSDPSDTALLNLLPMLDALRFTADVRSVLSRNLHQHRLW

[5] = target: T7, bacteriophage λ Ser/Thr phosphoprotein phosphatase (λPPase) (Escherichia phage lambda, UniProt P03772); test: Inhibition of λPPase; type: biochemical; conditions: up to 1 mM concentration (data not shown)
T7 sequence (P03772 1-221): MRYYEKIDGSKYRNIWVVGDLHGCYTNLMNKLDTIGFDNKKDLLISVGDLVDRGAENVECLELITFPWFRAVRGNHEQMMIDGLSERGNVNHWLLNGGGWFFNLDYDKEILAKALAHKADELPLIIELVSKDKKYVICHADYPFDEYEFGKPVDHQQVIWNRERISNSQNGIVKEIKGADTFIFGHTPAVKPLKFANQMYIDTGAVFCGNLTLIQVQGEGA

Scp1 [6] = target: T1, Scp1; test: Concentration-response assay of rabeprazole analogues on Scp1; type: biochemical

Structure (SMILES): COCCCOc1ccnc(C[S+]([O-])c2nc3ccccc3[nH]2)c1C (stereo not drawn) [rabeprazole]
IC50 (Scp1 [1]): 4 ± 0.7 µM
mechanism of inhibition (Scp1 [1]; against pNPP): mixed inhibitor
Ki′ (Scp1 [1]; pNPP as the substrate, steady-state kinetics): 10 ± 2 µM
IC50 (Scp1 [2]): 9 ± 3 µM
Ki (Scp1 [2]): 5 ± 1 µM
mechanism of inhibition (Scp1 [2]; CTD-derived phosphorylated peptide as the substrate): competitive inhibitor
melting temperature of Scp1 in the presence of the compound (Scp1 [3]): 59.1 °C
increase of IC50 versus wildtype Scp1 (Scp1 F106E mutant): at least 10 fold
change of IC50 versus wildtype Scp1 (Scp1 V127A mutant): moderately increased IC50
change of IC50 versus wildtype Scp1 (Scp1 K157A mutant): moderately increased IC50
change of IC50 versus wildtype Scp1 (Scp1 L155A mutant): moderately increased IC50
loss of inhibition versus wildtype Scp1 [4]: at least 10 fold
inhibition of Fcp1 (S. pombe Fcp1): no inhibition
inhibition of Dullard (human Dullard): no inhibition
inhibition of λPPase [5]: no inhibition

inhibition of Scp1 (Scp1 [6]): no inhibition
Structure (SMILES): COCCCOc1cc[n+]([O-])c(C[S+]([O-])c2nc3ccccc3[nH]2)c1C (stereo not drawn) [Rabeprazole N-oxide]

inhibition of Scp1 (Scp1 [6]): did not show any inhibition
Structure (SMILES): COCCCOc1ccnc(CS(=O)(=O)c2nc3ccccc3[nH]2)c1C [Rabeprazole sulfone]

Structure (SMILES): Cc1c(OCC(F)(F)F)ccnc1C[S+]([O-])c1nc2ccccc2[nH]1 (stereo not drawn) [lansoprazole]
inhibition of Scp1 (Scp1 [6]): no inhibition; also recorded: does not inhibit

— PMC4814157 (ACS chemical biology, 2011)
